Tests used:
[1] = target: T1, Quinolone resistance protein NorA (Staphylococcus aureus) (UniProt P0A0J7); assay: Inhibition of NorA efflux pump in Staphylococcus aureus 1199B assessed as reduction in MIC of ciprofloxacin by broth checkerboard method
T1 sequence (whole entry): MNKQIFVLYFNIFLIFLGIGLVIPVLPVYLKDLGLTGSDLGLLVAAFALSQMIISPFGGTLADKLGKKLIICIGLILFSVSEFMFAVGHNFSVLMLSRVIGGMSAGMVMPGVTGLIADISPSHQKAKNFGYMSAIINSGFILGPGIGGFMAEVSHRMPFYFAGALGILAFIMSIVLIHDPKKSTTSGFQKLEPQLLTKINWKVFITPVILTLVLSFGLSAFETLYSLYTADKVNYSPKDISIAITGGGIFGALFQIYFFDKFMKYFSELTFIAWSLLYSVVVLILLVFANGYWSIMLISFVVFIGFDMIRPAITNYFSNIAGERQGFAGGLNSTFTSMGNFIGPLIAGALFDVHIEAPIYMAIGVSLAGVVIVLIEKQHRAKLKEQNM

[2] = target: T1, Quinolone resistance protein NorA (Staphylococcus aureus); assay: Inhibition of NorA efflux pump in Staphylococcus aureus 1199B assessed as potentiation of ciprofloxacin-induced antimicrobial activity after 24 hrs by broth checkerboard method
Summary of the method: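 Potentiation factor was derived from 24 h, 37 °C checkerboard ciprofloxacin MICs against S. aureus 1199B in Mueller-Hinton broth. Each inhibitor-concentration column was weighted in ascending order: 10 for column 2 (50), adding 10 per column up to 70 for […] (0.8), so that activity at lower inhibitor concentrations counts more.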

[3] = target: T1, Quinolone resistance protein NorA (Staphylococcus aureus); assay: Inhibition of NorA efflux pump in Staphylococcus aureus 1199B after 24 hrs by broth checkerboard method
[4] = target: T1, Quinolone resistance protein NorA (Staphylococcus aureus); assay: Inhibition of NorA efflux pump in Staphylococcus aureus 1199B assessed as reduction of ciprofloxacin MIC after 24 hrs by broth checkerboard method

MEC [1] [µg/mL]	PF [2]	logPF [2]	MIC [3] [µg/mL]	fold change (FC) [4]	SMILES
50	660	2.82	> 100	8	N#Cc1cccc(NC(=O)/C=C/C=C/c2ccc3c(c2)OCO3)c1
50	20	1.3	> 100	2	O=C(CCCCc1ccc2c(c1)OCO2)N1CCCCC1
50			> 100	0	CCC(CO)NC(=O)/C=C/C=C/c1ccc2c(c1)OCO2 (stereo not drawn)
3.12	300	2.48	> 100	2	O=C(/C=C/C=C/c1ccc2c(c1)OCO2)Nc1ccc(NC(=O)c2ccccc2)cc1
			8		O=C(O)c1cn(C2CC2)c2cc(N3CCNCC3)c(F)cc2c1=O
50			> 100	0	CC(C)NC(=O)/C=C/C=C/c1ccc2c(c1)OCO2
6.25	200	2.3	> 100	2	O=C(/C=C/C=C/c1ccc2c(c1)OCO2)Nc1nc2ccccc2s1
25	60	1.78	> 100	2	N#Cc1ccc(NC(=O)/C=C/C=C/c2ccc3c(c2)OCO3)cc1
3.12	300	2.48	> 100	2	O=C(/C=C/C=C/c1ccc2c(c1)OCO2)Nc1ccc2ncsc2c1
	60	1.78		2	CCC(CC)NC(=O)/C=C/C=C/c1ccc2c(c1)OCO2
50	20	1.3	> 100	2	CC(=O)Nc1ccccc1NC(=O)CCCCc1ccc2c(c1)OCO2
25	60	1.78	> 100	2	CC(O)CCNC(=O)/C=C/C=C/c1ccc2c(c1)OCO2 (stereo not drawn)
25	260	2.42	> 100	4	CC(=O)Nc1ccccc1NC(=O)/C=C/C=C/c1ccc2c(c1)OCO2
25	60	1.78	> 100	2	CC(C)CCNC(=O)/C=C/C=C/c1ccc2c(c1)OCO2
25	60	1.78	> 100	2	CN1CCN(C(=O)/C=C/C=C/c2ccc3c(c2)OCO3)CC1
50			> 100	0	CCCNC(=O)/C=C/C=C/c1ccc2c(c1)OCO2

MEC [1] [µg/mL]	PF [2]	logPF [2]	MIC [3] [µg/mL]	fold change (FC) [4]	SMILES
25	60	1.78	> 100	2	CC(C)CNC(=O)/C=C/C=C/c1ccc2c(c1)OCO2
3.12	360	2.56	> 100	2	O=C(/C=C/C=C/c1ccc2c(c1)OCO2)Nc1ccc(C(=O)Nc2ccccc2)cc1
25	60	1.78	> 100	2	O=C(/C=C/C=C/c1ccc2c(c1)OCO2)Nc1ccccc1CO
25	60	1.78	> 100	2	CCN(CC)C(=O)/C=C/C=C/c1ccc2c(c1)OCO2
25	60	1.78	> 100	2	O=C(/C=C/C=C/c1ccc2c(c1)OCO2)Nc1cccc(CO)c1
25	60	1.78	> 100		O=C(/C=C/C=C/c1ccc2c(c1)OCO2)N1CCCCC1
6.25	200	2.3	> 100	2	O=C(/C=C/C=C/c1ccc2c(c1)OCO2)Nc1ccc(CO)cc1
25	60	1.78	> 100	2	NC(=O)c1ccc(NC(=O)/C=C/C=C/c2ccc3c(c2)OCO3)cc1
50	140	2.15	> 100	4	O=C(/C=C/C=C/c1ccc2c(c1)OCO2)Nc1ccccc1
50	140	2.15	> 100	4	O=C(/C=C/C=C/c1ccc2c(c1)OCO2)NCC(O)c1ccccc1 (stereo not drawn)
50	20	1.3	> 100	2	CCN(CC)C(=O)CCCCc1ccc2c(c1)OCO2
12.5	320	2.51	> 100	4	CC(=O)Nc1cccc(NC(=O)/C=C/C=C/c2ccc3c(c2)OCO3)c1
50			> 100	0	O=C(O)/C=C/C=C/c1ccc2c(c1)OCO2
50			> 100	0	O=C(/C=C/C=C/c1ccc2c(c1)OCO2)N1CCOCC1
25	260	2.42	> 100	4	CC(=O)Nc1ccc(NC(=O)/C=C/C=C/c2ccc3c(c2)OCO3)cc1

— ChEMBL document CHEMBL1154079
